The list is not random: actives were taken first. Their share in the collection is about 4.3%.
OX1R antag-1 = antagonists of human orexin 1 receptor (OX1R); O43613; OX1R-expressing cells, FRET antagonist read-out; inhibition, % at 6.6 µM; 330,000 compounds, 1.8% hits; AID 485270; in the data active = inhibition mostly above about 38%, no sharp cut-off; inactive = mostly below about 40%;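 note: 0% = agonist challenge alone and 100% = reference antagonist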
TAAR1 ag = agonists of human TAAR1 | CHO RD-HGA16 TAAR1, Fluo-8 calcium fluorescence; vehicle wells 0%, saturating PEA agonist 100% | AID 624467 | activation, % at 3 µM | 360,000 compounds, 0.99% hits;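 active = activation above the mean activation of all test compounds in the run plus 3 SD, cut at about 38% in these data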
Target sequence (Q96RJ0 whole entry, looked up): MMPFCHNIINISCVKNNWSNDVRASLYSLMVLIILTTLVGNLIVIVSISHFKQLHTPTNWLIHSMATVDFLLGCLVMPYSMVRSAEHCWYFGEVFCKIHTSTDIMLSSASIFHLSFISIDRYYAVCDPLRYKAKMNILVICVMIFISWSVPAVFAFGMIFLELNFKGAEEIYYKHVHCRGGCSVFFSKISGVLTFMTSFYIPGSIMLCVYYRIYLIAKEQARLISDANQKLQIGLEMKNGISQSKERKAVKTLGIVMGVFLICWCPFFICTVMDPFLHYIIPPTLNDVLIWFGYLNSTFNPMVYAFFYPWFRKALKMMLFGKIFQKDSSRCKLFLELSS
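System: CHO-derived RD-HGA16 cells with stable Gα16 and human TAAR1. Times: 17-24 h plating, Fluo-8 75 min 37 °C, 30 min RT. Measured by: calcium-sensitive Fluo-8 signal, excitation 470-495, emission 515-575 nm. Read-out basis: % activation relative to PEA EC100 response. Control set: DMSO and PEA EC100. Repeats: no replicates (n 1).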
GalR3 antag = blocks the human galanin receptor 3 | 360,000 compounds, 0.44% hits | HEK293 GalR3-CNG cAMP membrane potential fluorescence; galR3 body fused to GalR1 C-terminus | inhibition, % at 3 µM | O60755;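 active = inhibition above the screen-wide average plus 3 SD, cut at about 13% in these data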;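 note: forskolin and galanin both at EC90 stimulate the cells; cAMP rise reported by CNG channel membrane potential dye signal; 0% = forskolin plus galanin with DMSO and 100% = forskolin alone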
Target sequence (O60755 1-299 limits assumed): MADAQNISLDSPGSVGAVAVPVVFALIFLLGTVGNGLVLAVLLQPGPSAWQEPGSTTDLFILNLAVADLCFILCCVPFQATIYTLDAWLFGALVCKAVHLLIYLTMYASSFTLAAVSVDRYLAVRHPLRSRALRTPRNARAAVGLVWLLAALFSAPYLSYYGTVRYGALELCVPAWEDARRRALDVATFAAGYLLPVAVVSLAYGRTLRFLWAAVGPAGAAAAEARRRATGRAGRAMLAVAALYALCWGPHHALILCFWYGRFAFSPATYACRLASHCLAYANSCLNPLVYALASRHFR
CHO parental Ca = signal in parental CHO cells, OX1R antagonist counter-screen. 330,000 compounds, 0.63% hits. parental CHO-K1, ATP-induced calcium, Fluo-8 fluorescence. AID 463079. inhibition, % at 5.6 µM;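 active = inhibition above that plate's mean sample inhibition plus 3 SD, cut at about 26% in these data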;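 note: 0% = ATP-challenged DMSO wells and 100% = DMSO wells without ATP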
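Material – parental CHO cells · Reagent – ATP stimulus · Compound – single nominal dose of 5.6 µM per compound · Detection – Fluo-8 fluorescence · Read-out basis – percent inhibition of calcium signal · Controls – ATP-challenged DMSO wells low, unchallenged DMSO wells high · Repeats – no replicates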
OX1R antag-2 = human HCRTR1 antagonism | O43613 | CHO/OX1R cells, Fluo-8 calcium fluorescence, orexin A | inhibition, % at 5 µM | 330,000 compounds, 0.43% hits;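 active = inhibition above its plate's threshold, mean inhibition of all tested compounds on the plate plus 3 SD, cut at about 37% in these data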;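 note: 0% = orexin A challenge wells and 100% = SB-334867-A antagonist wells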
TAAR1 antag = human TAAR1 antagonism; 360,000 compounds, 1.5% hits; Q96RJ0; CHO RD-HGA16 TAAR1, Fluo-8 calcium fluorescence, antagonist; inhibition, % at 3 µM;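 active = inhibition above a per-plate cutoff, the mean inhibition of test compounds on that plate plus 3 SD, cut at about 49% in these data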;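 note: 0% = DMSO plus EC80 beta-PEA response and 100% = DMSO alone without agonist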
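Material: RD-HGA16 CHO cells with stable hTAAR1 and Gα16; Dosing: single nominal final test compound concentration of 3 µM; Schedule: seeding 17-24 h prior, 75-min 37 °C, 30-min RT dye loading; Detection: kinetic Fluo-8 calcium fluorescence measurement; Measure: % inhibition from peak post-agonist over basal fluorescence ratio; Benchmarks: vehicle and agonist controls.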
TAAR1 ag conf = human TAAR1 agonism, confirmed | shares compounds with TAAR1 ag | 2,400 compounds, 82% hits | CHO RD-HGA16 TAAR1, Fluo-8 calcium fluorescence; scaled: DMSO 0%, maximal phenethylamine 100% | activation, % at 3 µM;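 active = activation above a cutoff set at the run's mean compound activation plus 3 SD, cut at about 39% in these data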
Ga16 ag counter = counter-screen for TAAR1 agonists: nonselective agonists in parental cells. shares compounds with TAAR1 ag. AID 651787. 2,400 compounds, 50% hits. CHO-Ga16 parental, Fluo-8 calcium fluorescence; normalized to maximal ATP response, DMSO zero. activation, % at 3 µM;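 active = activation above the run cutoff, the mean activation over all tested wells plus 3 SD, cut at about 12% in these data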;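 note: 0% = DMSO wells and 100% = maximal ATP response on the peak over basal ratio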
TAAR1 desens = counter-screen for human TAAR1 agonists: agonists that desensitize TAAR1 | inhibition, % at 3 µM | AID 651951 | CHO RD-HGA16 hTAAR1, Fluo-8 calcium, beta-PEA response inhibition | 2,400 compounds, 46% hits | shares compounds with TAAR1 ag;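 active = inhibition above the run cutoff, the mean inhibition of all test compounds plus 3 SD, cut at about 49% in these data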;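 note: beta-PEA stimulus applied at its EC80; loss of beta-PEA calcium signal after compound pretreatment read as receptor desensitization; 0% = DMSO with beta-PEA at EC80 and 100% = DMSO alone without agonist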
Ga16 nonsel ant = counter-screen for TAAR1 agonists: nonselective Ga16 antagonists; CHO-Ga16 ATP-induced calcium, Fluo-8 fluorescence; AID 651952; shares compounds with TAAR1 ag; inhibition, % at 3 µM; 2,400 compounds, 39% hits;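 active = inhibition above the plate's mean compound inhibition plus 3 SD, computed per plate, cut at about 22% in these data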;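 note: 0% = EC80 ATP with DMSO and 100% = DMSO wells without ATP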
Starred values were filed as active, the others as inactive; ! = a repeat was not active.

Screening O=C(Nc1cccc(O)c1)N1CCOCC1 returned OX1R antag-1 14, TAAR1 ag -1, GalR3 antag -3, CHO parental Ca 10, OX1R antag-2 -10 and TAAR1 antag -10.
`C=CCNC(=O)c1cccc2c1C(=O)c1ccc(N3CCCC3)cc1S2(=O)=O` gave OX1R antag-1 44, TAAR1 ag 16, GalR3 antag -5, CHO parental Ca 5, OX1R antag-2 -4 and TAAR1 antag 12.
Screening C[C@H](NC(=O)c1ccccc1)C(=O)N1CCC2(CC1)NCCc1[nH]cnc12 returned OX1R antag-1 -7, TAAR1 ag 1, GalR3 antag -9, CHO parental Ca 8, OX1R antag-2 4 and TAAR1 antag -1.
Screening Cc1nn(Cc2ccccc2Cl)c(C)c1NC(=O)c1cc(-c2ccc(F)cc2)on1 returned OX1R antag-1 3, TAAR1 ag 55*, GalR3 antag -5, CHO parental Ca -21, OX1R antag-2 -20, TAAR1 antag 63*, TAAR1 ag conf 21, Ga16 ag counter 8, TAAR1 desens 53* and Ga16 nonsel ant 26*.
Screening CC(C)C[C@H]1CN=C(Nc2ccccc2)N1CCCC1CCCCC1 returned OX1R antag-1 15, TAAR1 ag 58*, GalR3 antag -5, CHO parental Ca -21, OX1R antag-2 -42, TAAR1 antag 15, TAAR1 ag conf 58*, Ga16 ag counter 26*, TAAR1 desens 33 and Ga16 nonsel ant 27*.
For O=C(Nc1ccc(Cl)c(S(=O)(=O)N2CCOCC2)c1)c1ccc2c(c1)OCCO2 the results were OX1R antag-1 3, TAAR1 ag 9, GalR3 antag -6, CHO parental Ca -9, OX1R antag-2 -24 and TAAR1 antag 46.
For Fc1ccc(NC(=S)N2CCc3ccccc3C2)c(F)c1 the results were OX1R antag-1 29, TAAR1 ag 43*, GalR3 antag -5, CHO parental Ca -4, OX1R antag-2 -1, TAAR1 antag 18, TAAR1 ag conf 72*, Ga16 ag counter 13*, TAAR1 desens 21 and Ga16 nonsel ant 4.
Screening COc1ccc(N2CCN(C(=O)COC(=O)c3ccc(C)o3)CC2)cc1 returned OX1R antag-1 13, TAAR1 ag 0, GalR3 antag 4, CHO parental Ca -6, OX1R antag-2 -8 and TAAR1 antag -5.
`c1ccc2c3c([nH]c2c1)CCNC3` gave OX1R antag-1 6, TAAR1 ag 82*, GalR3 antag -9, CHO parental Ca 8, OX1R antag-2 5, TAAR1 antag 81*, TAAR1 ag conf 103*, Ga16 ag counter 0, TAAR1 desens 93* and Ga16 nonsel ant 2.
For Cc1nccn1CC(=O)N/N=C/c1ccccc1O the results were OX1R antag-1 16, TAAR1 ag 59*, GalR3 antag 2, CHO parental Ca -17, OX1R antag-2 -5, TAAR1 antag -15, TAAR1 ag conf 63*, Ga16 ag counter 3, TAAR1 desens 12 and Ga16 nonsel ant 2.
For O=c1[nH]c(=O)n(Cc2ccco2)c2c1C(C(F)(F)F)(C(F)(F)F)N=C(CCC1CCCCC1)N2 the results were OX1R antag-1 33, TAAR1 ag 58*, GalR3 antag -4, CHO parental Ca -12, OX1R antag-2 -18, TAAR1 antag 26, TAAR1 ag conf 38*, Ga16 ag counter 21*, TAAR1 desens 56* and Ga16 nonsel ant 35*.
`OC1CCN(CC(O)C(F)(F)F)CC1` (configuration not stated) gave OX1R antag-1 -5, TAAR1 ag 0, GalR3 antag -4, CHO parental Ca -8, OX1R antag-2 2 and TAAR1 antag 7.
For CN(Cc1cccc(C(F)(F)F)c1)C(=O)[C@H]1O[C@@H](n2ccc(N)nc2=O)[C@H](O)[C@@H]1O the results were TAAR1 ag 0, GalR3 antag 0 and TAAR1 antag -3.
For O=C(O)c1ccccc1NS(=O)(=O)c1cccc(C(F)(F)F)c1 the results were OX1R antag-1 5, TAAR1 ag 16, GalR3 antag -5, CHO parental Ca -10, OX1R antag-2 -14 and TAAR1 antag 6.
Screening COc1cccc(C(=O)N[C@@H](Cc2cccnc2)C(=O)N2CCC[C@H]2C(=O)NCCc2ccccc2Cl)c1 returned TAAR1 ag 67*, GalR3 antag -8, TAAR1 antag 71*, TAAR1 ag conf 83*, Ga16 ag counter 9, TAAR1 desens 93* and Ga16 nonsel ant 10.
`CCCNC(=O)Cn1sc2nc(C)cc(C)c2c1=O` gave OX1R antag-1 1, TAAR1 ag 52*, GalR3 antag -6, CHO parental Ca 5, OX1R antag-2 13, TAAR1 antag -13, TAAR1 ag conf 37, Ga16 ag counter 21*, TAAR1 desens 24 and Ga16 nonsel ant 18.
O=C(N/N=C/c1cccc(O)c1)N/N=C/c1cccc(O)c1 was read as OX1R antag-1 2, TAAR1 ag 46*, GalR3 antag -8, CHO parental Ca 3, OX1R antag-2 11, TAAR1 antag 16, TAAR1 ag conf 81*, Ga16 ag counter 1, TAAR1 desens 38 and Ga16 nonsel ant 11.
CCCCCCCCCCCCCCCC[n+]1ccccc1 was read as TAAR1 ag 52*!, GalR3 antag -1, TAAR1 antag 73*, TAAR1 ag conf 32, Ga16 ag counter 4, TAAR1 desens 37 and Ga16 nonsel ant 17.
Screening CC(C)C(N)c1csc(NC(=O)Nc2cccc(Cl)c2)n1 (configuration not stated) returned TAAR1 ag 16, GalR3 antag -2 and TAAR1 antag 13.
